The source of these data is ChEMBL document CHEMBL1671697, “Lipophilic bisphosphonates are potent inhibitors of Plasmodium liver-stage growth” (Antimicrob Agents Chemother, 2010).

Values joined by “and” are separate entries in the source; they are usually repeats but may differ in a detail not shown here. Identical values can stand only once. Active and inactive are the calls of the source. No cut-off for these calls is given here.

The subject of data set [1] is Plasmodium berghei. The experiment in a line: Antimalarial activity against Plasmodium berghei NK65 infected in human HepG2 cells after 48 hrs by RT-PCR. Particulars: NK65, HepG2, 48 h. The data set is classed as functional, organism-based. In outline: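 P. berghei NK65 sporozoites (10,000 per well) added to human HepG2 monolayers seeded the day before, in DMEM with 10% FBS, with compound diluted in PBS; 37°C, 5% CO2, 48 h. Medium and compound were renewed at 24 h. Parasite 18S rRNA copies were quantified by real-time PCR against a plasmid standard and expressed relative to untreated control. IC50 was obtained by nonlinear regression.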

Data set [2] is described as follows: Cytotoxicity against human HepG2 cells after 22 hrs. Particulars: read-out: TC50. The data set is classed as cell-based. Summed up: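 HepG2 cells were seeded at 70% confluence the day before treatment, then exposed to a range of inhibitor concentrations for 22 h at 37°C, 5% CO2. CellTiter One reagent was then added for 2 h more, and OD495 was read. IC50 (TC50) was fit by nonlinear regression of percent viable cells against concentration.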

Data set [3] deals with Plasmodium berghei. The experiment in a line: Antiplasmodial activity against Plasmodium berghei NK65 infected in 12 wk old BALB/c mouse assessed as prepatent period at 5 mg/kg, ip administered once daily via a regimen of day 2, 1 pre-infection, on the day of infection followed by day 1 and 2 postinfection […] by microscopic analysis. Type of data set: functional. The conditions noted are these: route intraperitoneal.

Data set [4] relates to Plasmodium berghei. Nature of the data set: Antiplasmodial activity against Plasmodium berghei NK65 infected in 12 wk old C57BL/6 mouse assessed as prepatent period at 0.5 mg/kg, ip administered once daily via a regimen of day 2, 1 pre-infection, on the day of infection followed by day 1 postinfection for 4 days by microscopic analysis. The data set is classed as functional. The conditions noted are these: route intraperitoneal.

Data set [5] has as its system Plasmodium berghei. Nature of the data set: Antiplasmodial activity against Plasmodium berghei NK65 infected in 12 wk old C57BL/6 mouse assessed as prepatent period at 1.5 mg/kg, ip administered once daily via a regimen of day 2, 1 pre-infection, on the day of infection followed by day 1 and 2 postinfection for 5 days by microscopic analysis. Type of data set: functional. Particulars: route intraperitoneal.

For data set [6], the system named is Plasmodium falciparum. The experiment in a line: Antiplasmodial activity against chloroquine-sensitive Plasmodium falciparum 3D7 assessed as suppression of parasitemia by microscopic analysis.
Data set [7] has as its system Plasmodium falciparum. The experiment in a line: Antiplasmodial activity against chloroquine-resistant Plasmodium falciparum W2mef assessed as suppression of parasitemia by microscopic analysis.
Data set [8] has as its system Plasmodium berghei. Nature of the data set: Antiplasmodial activity against 5 X 10^6 blood stream Plasmodium berghei NK65 infected in 12 wk old C57BL/6 mouse assessed as prepatent period at 1.5 mg/kg, ip administered once daily via a regimen of day 2, 1 pre-infection, on the day of infection followed by day 1 and 2 postinfection for 5 days by microscopic analysis. Type of data set: functional. The conditions noted are these: route intraperitoneal. In outline: (§1)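 Mice, five per group, were dosed i.p. daily for 5 days and challenged on day 0 with 5 × 10^6 blood-stage P. berghei parasites. Parasitemia was monitored by blood smear, and the delay in prepatent period was recorded.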

Data set [9] concerns Plasmodium berghei. The experiment in a line: Antiplasmodial activity against 5 X 10^6 blood stream Plasmodium berghei NK65 infected in 12 wk old C57BL/6 mouse assessed as delay in prepatent period at 1.5 mg/kg, ip administered once daily via a regimen of day 2, 1 pre-infection, on the day of infection followed by day 1 and 2 postinfection for 5 days by microscopic analysis. The data set is classed as functional. The conditions noted are these: route intraperitoneal. In outline:
as §1

Data set [10] deals with Plasmodium berghei. Nature of the data set: Antiplasmodial activity against 5 X 10^6 blood stream Plasmodium berghei NK65 infected in 12 wk old C57BL/6 mouse assessed as parasitemia at 1.5 mg/kg, ip administered once daily via a regimen of day 2, 1 pre-infection, on the day of infection followed by day 1 and 2 postinfection for 5 days by microscopic analysis. Particulars: route intraperitoneal. Type of data set: functional. Summed up:
as §1

Data set [11] is described as follows: Inhibition of Plasmodium vivax GGPPS.
A short description of data set [12]: Inhibition of Plasmodium vivax FPPS.
Data set [13] is described as follows: Partition coefficient, log P of the compound. The data set is classed as physicochemical. Particulars: octanol/water.
Data set [14] has as its system Plasmodium berghei. The experiment in a line: Antiplasmodial activity against 3000 Plasmodium berghei NK65 liver stage sporozoites infected in 12 wk old C57BL/6 mouse assessed as delay in prepatent period at 1.5 mg/kg, ip administered once daily via a regimen of day 2, 1 pre-infection, on the day of infection followed by day 1 and 2 postinfection for 5 days by microscopic analysis. Type of data set: functional. The conditions noted are these: route intraperitoneal. In outline:
(§2)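 Mice were given compound i.p. once daily from 2 days before to 2 days after sporozoite challenge (5 doses). Challenge was 3,000 infectious P. berghei sporozoites. Parasitemia was followed by blood smear until 3–5%, then mice were sacrificed. Complete protection means no blood-stage parasites in smears; observation lasted 28 days.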

Data set [15] relates to Plasmodium berghei. Nature of the data set: Antiplasmodial activity against Plasmodium berghei NK65 infected in C57BL/6 mouse assessed as completed protection of mouse, ip administered once daily via a regimen of day 2, 1 pre-infection, on day of infection followed by a regimen of day 1 and 2 post infection for 5 days measured after 28 days. The data set is classed as functional, organism-based. In outline: as §2

Data set [16] relates to Plasmodium berghei. Nature of the data set: Antiplasmodial activity against Plasmodium berghei NK65 infected in 12 wk old BALB/c mouse assessed as prepatent period at 20 mg/kg, ip administered once daily via regimen of 1 preinfection, on day of infection followed by regimen of 1 day post infection for 3 days by microscopic analysis. The data set is classed as functional. Particulars: route intraperitoneal.

Data set [17] has as its system Plasmodium berghei. Nature of the data set: Antiplasmodial activity against Plasmodium berghei NK65 infected in 12 wk old BALB/c mouse assessed as prepatent period at 5 mg/kg, ip administered once daily on the day of infection followed by day 1 postinfection for 2 days by microscopic analysis. Type of data set: functional. The conditions noted are these: route intraperitoneal.

For data set [18], the system named is Plasmodium berghei. Nature of the data set: Antiplasmodial activity against Plasmodium berghei NK65 infected in 12 wk old BALB/c mouse assessed as prepatent period at 17 mg/kg, ip administered once daily on the day of infection followed by day 1 postinfection for 2 days by microscopic analysis. The data set is classed as functional. The conditions noted are these: route intraperitoneal.

Data set [19] relates to Plasmodium berghei. Nature of the data set: Antiplasmodial activity against Plasmodium berghei NK65 infected in 8 wk old C57BL/6 mouse assessed as prepatent period at 20 mg/kg, ip administered once daily via a regimen of day 1 pre-infection, on the day of infection followed by day 1, 2 and 3 days postinfection […] by microscopic analysis. The data set is classed as functional. The conditions noted are these: route intraperitoneal.

Data set [20] relates to Plasmodium berghei. Nature of the data set: Antiplasmodial activity against Plasmodium berghei NK65 infected in 8 wk old C57BL/6 mouse assessed as prepatent period at 20 mg/kg, ip administered once daily via regimen of […], on the day of infection followed by day 1 postinfection for 4 days by microscopic analysis. The conditions noted are these: route intraperitoneal. Type of data set: functional.

For data set [21], the system named is Plasmodium berghei. Nature of the data set: Antiplasmodial activity against Plasmodium berghei NK65 infected in 12 wk old C57BL/6 mouse assessed as prepatent period at 20 mg/kg, ip administered once daily via a regimen of day 1 pre-infection, on the day of infection followed by day 1 postinfection for 3 days by microscopic analysis. Type of data set: functional. Particulars: route intraperitoneal.

The test system of data set [22] is Plasmodium berghei. The experiment in a line: Antiplasmodial activity against Plasmodium berghei NK65 infected in 12 wk old C57BL/6 mouse assessed as prepatent period at 10 mg/kg, ip administered once daily via a regimen of day 2, 1 days pre-infection, on the day of infection followed by day 1 postinfection for 4 days by microscopic analysis. Type of data set: functional, organism-based. Also on record: dose 10 mg/kg.

The test system of data set [23] is Plasmodium berghei. The experiment in a line: Antiplasmodial activity against Plasmodium berghei NK65 infected in 12 wk old C57BL/6 mouse assessed as prepatent period at 10 mg/kg, ip administered once daily via a regimen of day 1 pre-infection, on the day of infection followed by day 1 postinfection for 3 days by microscopic analysis. The data set is classed as functional, organism-based. More on the design: dose 10 mg/kg.

Data set [24] relates to Plasmodium berghei. Nature of the data set: Antiplasmodial activity against 5 X 10^6 blood stream Plasmodium berghei NK65 infected in 12 wk old C57BL/6 mouse assessed as prepatent period at 20 mg/kg, ip administered once daily via a regimen of day 2, 1 pre-infection, on the day of infection followed by day 1 and 2 postinfection for 5 days by microscopic analysis. The conditions noted are these: route intraperitoneal. The data set is classed as functional. Summed up: as §1

The test system of data set [25] is Plasmodium berghei. The experiment in a line: Antiplasmodial activity against 5 X 10^6 blood stream Plasmodium berghei NK65 infected in 12 wk old C57BL/6 mouse assessed as delay in prepatent period at 20 mg/kg, ip administered once daily via a regimen of day 2, 1 pre-infection, on the day of infection followed by day 1 and 2 postinfection for 5 days by microscopic analysis. The data set is classed as functional. Particulars: route intraperitoneal. Summed up:
as §1

In data set [26] the test system is Plasmodium berghei. Nature of the data set: Antiplasmodial activity against 5 X 10^6 blood stream Plasmodium berghei NK65 infected in 12 wk old C57BL/6 mouse assessed as parasitemia at 20 mg/kg, ip administered once daily via a regimen of day 2, 1 pre-infection, on the day of infection followed by day 1 and 2 postinfection for 5 days by microscopic analysis. Type of data set: functional. The conditions noted are these: route intraperitoneal. In outline:
as §1

Data set [27] concerns Plasmodium berghei. The experiment in a line: Antiplasmodial activity against 3000 Plasmodium berghei NK65 liver stage sporozoites infected in 12 wk old C57BL/6 mouse assessed as delay in prepatent period at 20 mg/kg, ip administered once daily via a regimen of day 2, 1 pre-infection, on the day of infection followed by day 1 and 2 postinfection for 5 days by microscopic analysis. The data set is classed as functional. Particulars: route intraperitoneal. In outline: as §2

In data set [28] the test system is Plasmodium berghei. The experiment in a line: Antiplasmodial activity against Plasmodium berghei NK65 infected in 12 wk old BALB/c mouse assessed as prepatent period assessed as complete suppression of parasitemia at 20 mg/kg, ip administered once daily via a regimen of day 2, 1 pre-infection, on the day of infection followed by day 1 and 2 postinfection […] by microscopic analysis. The data set is classed as functional. Particulars: route intraperitoneal.

By IC50 is commonly meant the concentration that gives 50% inhibition. A word on the Ki: it is a measure of affinity in units of concentration, obtained from inhibition or displacement. Low values mean tighter binding, high ones weaker binding. Usually logP stands for a log measure of how a compound divides between an organic and an aqueous phase. With `CCCCCCCCCCOc1ccc[n+](CC(P(=O)([O-])O)P(=O)(O)O)c1` (stereo not given), the concentration for half-maximal inhibition (IC50) in [1] amounted to 10 µM; in [6], 0.67 µM; in data set [7], 0.59 µM; in data set [11], 0.56 µM; in data set [12], 1.5 µM. Also, the CC50 at 22 h in [2] worked out at 2000 µM. Besides, the Activity is >28 days in data set [3]; 3 days in data set [4]; >28 days in data set [5]; 5 days in data set [8]; 4 days in data set [9]; 0.01% in data set [10]. Besides, in data set [14], the Activity was >28 days. The Ki came out at 0.013 µM in data set [11] and 0.043 µM in [12]. Besides, the logP in data set [13] (read-out: logP) was -1.2. Moreover, the outcome in data set [15] was Active.

On to `CC[C@H](C)C(=O)O[C@H]1C[C@H](O)C=C2C=C[C@H](C)[C@H](CC[C@@H](O)C[C@@H](O)CC(=O)O)[C@H]21` [PRAVASTATIN SODIUM], for which the IC50 in [1] was > 200 µM.

Turning to `O=P(O)(O)C(O)(Cc1cccnc1)P(=O)(O)O` [RISEDRONIC ACID], the half-maximal inhibitory concentration (IC50) in [1] amounted to 16 µM; in data set [6], 1.2 µM; in data set [7] it was 1.4 µM; in data set [11] it was 1.1 µM; in data set [12], 1.7 µM. Further, the CC50 at 22 h in data set [2] stood at 13000 µM. Besides, the Activity in [16] came to 0.5 days; in data set [17] it was 0.5 days; in data set [18], 1 days; in data set [19] it was 6 days; in [20], 4 days; in data set [21] it was 2.5 days. Also, the Activity in data set [24] is 2 days; in data set [25] it was 1 days; in data set [26], 0.09%; in [27] it was 4 days; in data set [28] it was 8 days and 3 days. Also, the outcome in data set [22] and in [23] was inactive. The Ki in data set [11] was 0.024 µM; in [12], 0.048 µM. In [13], the lipophilicity (logP) is -5.5.
